Molecular target: T1, Prostaglandin G/H synthase 1 (Ovis aries) (UniProt P05979)
T1 sequence (whole entry): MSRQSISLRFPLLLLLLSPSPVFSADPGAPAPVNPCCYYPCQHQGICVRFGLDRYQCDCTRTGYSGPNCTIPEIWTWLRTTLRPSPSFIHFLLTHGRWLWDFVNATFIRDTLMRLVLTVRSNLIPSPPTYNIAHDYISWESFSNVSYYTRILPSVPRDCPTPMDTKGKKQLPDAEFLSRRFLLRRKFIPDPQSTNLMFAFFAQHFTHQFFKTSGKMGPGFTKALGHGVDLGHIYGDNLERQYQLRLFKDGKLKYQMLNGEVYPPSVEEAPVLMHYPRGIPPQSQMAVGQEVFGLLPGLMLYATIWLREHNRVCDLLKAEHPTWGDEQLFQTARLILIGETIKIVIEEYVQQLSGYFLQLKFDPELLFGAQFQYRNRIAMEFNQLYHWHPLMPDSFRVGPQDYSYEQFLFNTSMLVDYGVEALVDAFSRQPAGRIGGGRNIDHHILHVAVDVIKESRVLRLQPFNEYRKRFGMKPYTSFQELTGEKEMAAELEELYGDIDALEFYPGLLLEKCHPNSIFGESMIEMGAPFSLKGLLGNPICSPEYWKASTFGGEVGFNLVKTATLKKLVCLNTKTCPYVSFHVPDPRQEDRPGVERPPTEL
Assay: Inhibition of sheep COX1 assessed as PGE2 level at 50 uM by ELISA
In short: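 Ovine COX-1 preincubated 10 min at 37 °C in 100 mM Tris-HCl pH 8.0 with 1 µM heme. Compounds in DMSO, diluted in 100 mM potassium phosphate pH 7.4. Arachidonic acid added to 100 uM final; stopped after 2 min with 1 M HCl. PGE2 measured by competitive ELISA with AChE tracer and Ellman's reagent at 412 nm against a PGE2 standard curve. Expressed as % of solvent control; duplicate, two independent experiments.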

Compound | inhibition
Cc1noc2c(Cc3ccccc3)nn(CC(=O)N/N=C\c3ccccc3Br)c(=O)c12 | 52.8%
Cc1noc2c(Cc3ccccc3)nn(CC(=O)N/N=C\c3ccccc3Cl)c(=O)c12 | 52.8%
Cc1noc2c(Cc3ccccc3)nn(CC(=O)N/N=C\c3ccc(C(F)(F)F)cc3)c(=O)c12 | 64%
Cc1noc2c(Cc3ccccc3)nn(CC(=O)N/N=C\c3ccc([N+](=O)[O-])cc3)c(=O)c12 | 40.7%
COc1ccccc1/C=N\NC(=O)Cn1nc(Cc2ccccc2)c2onc(C)c2c1=O | 65%
Cc1noc2c(Cc3ccccc3)nn(CC(=O)N/N=C\c3ccccc3[N+](=O)[O-])c(=O)c12 | 59%
Cc1noc2c(Cc3ccccc3)nn(CC(=O)N/N=C\c3ccccc3C(F)(F)F)c(=O)c12 | 51%
COc1ccc(/C=N\NC(=O)Cn2nc(Cc3ccccc3)c3onc(C)c3c2=O)cc1 | 46.3%
COc1ccc2c(c1)c(CC(=O)O)c(C)n2C(=O)c1ccc(Cl)cc1 | 78%
Cc1ccccc1/C=N\NC(=O)Cn1nc(Cc2ccccc2)c2onc(C)c2c1=O | 46.9%

More lines, now with the values ahead:

inhibition | Compound
47.1% | Cc1noc2c(Cc3ccccc3)nn(CC(=O)N/N=C\c3cccc(C(F)(F)F)c3)c(=O)c12
50.6% | Cc1noc2c(Cc3ccccc3)nn(CC(=O)N/N=C\c3ccccc3)c(=O)c12
83% | Cc1noc2c(Cc3ccccc3)nn(CC(=O)N/N=C\c3cccc(F)c3)c(=O)c12
42.9% | Cc1noc2c(Cc3ccccc3)nn(CC(=O)N/N=C\c3cccc(Br)c3)c(=O)c12
39.6% | Cc1noc2c(Cc3ccccc3)nn(CC(=O)N/N=C\c3ccc(Cl)cc3)c(=O)c12
39.6% | Cc1noc2c(Cc3ccccc3)nn(CC(=O)N/N=C\c3cccc([N+](=O)[O-])c3)c(=O)c12
61% | Cc1cccc(/C=N\NC(=O)Cn2nc(Cc3ccccc3)c3onc(C)c3c2=O)c1
62.1% | Cc1ccc(/C=N\NC(=O)Cn2nc(Cc3ccccc3)c3onc(C)c3c2=O)cc1
36.3% | Cc1noc2c(Cc3ccccc3)nn(CC(=O)N/N=C\c3cccc(Cl)c3)c(=O)c12
41.8% | Cc1noc2c(Cc3ccccc3)nn(CC(=O)N/N=C\c3ccccc3F)c(=O)c12
54% | Cc1noc2c(Cc3ccccc3)nn(CC(=O)N/N=C\c3ccc(F)cc3)c(=O)c12
55.2% | COc1cccc(/C=N\NC(=O)Cn2nc(Cc3ccccc3)c3onc(C)c3c2=O)c1
50.6% | Cc1noc2c(Cc3ccccc3)nn(CC(=O)N/N=C\c3ccc(Br)cc3)c(=O)c12
